From ChEMBL document CHEMBL4680084, “New β-Lactam Derivatives Modulate Cell Adhesion and Signaling Mediated by RGD-Binding and Leukocyte Integrins” (J Med Chem, 2016)
Active and inactive are the calls of the source. The rule behind the calls is not given here.

What was measured:
[1] = target: T1, Integrin alpha-V/beta-5 (Homo sapiens, UniProt P06756+P18084); test: Antagonist activity at alphaVbeta5 in human MCF7 cells assessed as reduction in cell adhesion to fibrinogen pre-incubated for 30 mins before fibrinogen and further incubated for 1 hr by nitrophenyl-N-acetyl-beta-D-glucosaminide substrate based chromogenic assay
In short: (§1)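 Compound or methanol vehicle pre-incubated with cells for 30 min at room temperature. Cells then plated on wells coated overnight at 4 °C with fibronectin 10 µg/mL (SK-MEL-24, K562, HT-29) or fibrinogen 10 µg/mL (MCF7, HEL). Seeding was 50,000 cells/well, or 100000 for HEL. Adhesion ran 1 h at room temperature. Wells washed with 1% BSA/PBS. Quadruplicate, at least three repeats.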

[2] = target: T2, Integrin alpha-4/beta-1 (Homo sapiens, UniProt P05556+P13612); test: Inhibition of fibronectin binding to […] isolated from human Jurkat E6.1 cells incubated for 1 hr by scintillation-proximity assay based competitive solid-phase binding assay; format: tissue-based
[3] = target: T3, Integrin alpha-IIb/beta-3 (Homo sapiens, UniProt P05106+P08514); test: Agonist activity at alpha2bbeta3 in human HEL cells assessed as increase in cell adhesion to fibrinogen pre-incubated for 30 mins before fibrinogen and further incubated for 1 hr by nitrophenyl-N-acetyl-beta-D-glucosaminide substrate based chromogenic assay; in short: as §1
[4] = target: T4, Integrin alpha-V/beta-6 (Homo sapiens, UniProt P06756+P18564); test: Antagonist activity at alphaVbeta6 in human HT-29 cells assessed as reduction in cell adhesion to fibronectin pre-incubated for 30 mins before fibronectin and further incubated for 1 hr by nitrophenyl-N-acetyl-beta-D-glucosaminide substrate based chromogenic assay; in short: as §1
[5] = test system: K562; test: Toxicity in human K562 cells assessed as induction of cell necrosis and/or apoptosis incubated for 3 hrs by annexin V-PE and 7-AAD staining based by flow cytometry; settings: k562, 3 h
In short: (§2)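 After 3 h incubation, cells resuspended in complete medium and stained with annexin V-PE/7-AAD reagent for 20 min at room temperature in the dark. Flow cytometry sorted cells into viable, early apoptotic and late apoptotic/necrotic populations.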

[6] = target: T5, Integrin alpha-V/beta-3 (Homo sapiens, UniProt P05106+P06756); test: Inhibition of fibronectin binding to human recombinant alphaVbeta3 expressed in HEK293 cells incubated for 1 hr by […] competitive solid-phase binding assay; format: cell-based
[7] = target: T5, Integrin alpha-V/beta-3; test: Antagonist activity at alphaVbeta3 in human SK-MEL-24 cells assessed as reduction in cell adhesion to fibronectin pre-incubated for 30 mins before fibronectin and further incubated for 1 hr by nitrophenyl-N-acetyl-beta-D-glucosaminide substrate based chromogenic assay; in short: as §1
[8] = target: T6, Integrin alpha-L/beta-2 (LFA-1) (Homo sapiens, UniProt P05107+P20701); test: Antagonist activity at alphaLbeta2 in human Jurkat E6.1 cells assessed as reduction in cell adhesion to ICAM1 pre-incubated for 30 mins before ICAM1 and further incubated for 30 mins by […]; format: cell-based
In short: (§3)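 Jurkat E6.1 cells labelled with CellTracker green CMFDA (12.5 µM, 30 min, 37 °C), washed, then pre-incubated 30 min at 37 °C with compound or methanol. Plated at 500,000/well on VCAM-1 (α4β1) or ICAM-1 (αLβ2) coated wells (5 µg/mL) for 30 min at 37 °C. Cells lysed in 0.5% Triton X-100; fluorescence read Ex485/Em535. Quadruplicate, at least three repeats.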

[9] = target: T5, Integrin alpha-V/beta-3; test: Agonist activity at alphaVbeta3 in human SK-MEL-24 cells assessed as increase in cell adhesion to fibronectin pre-incubated for 30 mins before fibronectin and further incubated for 1 hr by nitrophenyl-N-acetyl-beta-D-glucosaminide substrate based chromogenic assay
In short: as §1, with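 “BSA/PBS. Adherent cells read by hexosaminidase substrate, absorbance 405 nm.” for “BSA/PBS.”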

[10] = test system: HEL; test: Toxicity in human HEL cells assessed as induction of cell necrosis and/or apoptosis incubated for 3 hrs by annexin V-PE and 7-AAD staining based by flow cytometry; in short: as §2
[11] = target: T6, Integrin alpha-L/beta-2 (LFA-1); test: Agonist activity at alphaLbeta2 in human Jurkat E6.1 cells assessed as increase in cell adhesion to ICAM1 pre-incubated for 30 mins before ICAM1 and further incubated for 30 mins by […]; format: cell-based; in short: as §3
[12] = target: T4, Integrin alpha-V/beta-6; test: Inhibition of fibronectin binding to alphaVbeta6 isolated form human HT-29 cells incubated for 1 hr by […] competitive solid-phase binding assay; format: tissue-based
[13] = target: T7, Integrin alpha-5/beta-1 (Homo sapiens, UniProt P05556+P08648); test: Antagonist activity at alpha5beta1 in human K562 cells assessed as reduction in cell adhesion to fibronectin pre-incubated for 30 mins before fibronectin and further incubated for 1 hr by nitrophenyl-N-acetyl-beta-D-glucosaminide substrate based chromogenic assay
In short: as §1, with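 “BSA/PBS. Adherent cells read by hexosaminidase substrate, absorbance 405 nm.” for “BSA/PBS.”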

[14] = test system: HT-29; test: Toxicity in human HT-29 cells assessed as induction of cell necrosis and/or apoptosis incubated for 3 hrs by annexin V-PE and 7-AAD staining based by flow cytometry; settings: ht-29, 3 h; in short: as §2
[15] = target: T7, Integrin alpha-5/beta-1; test: Agonist activity at alpha5beta1 in human K562 cells assessed as increase in cell adhesion to fibronectin pre-incubated for 30 mins before fibronectin and further incubated for 1 hr by nitrophenyl-N-acetyl-beta-D-glucosaminide substrate based chromogenic assay
In short: as §1, with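 “BSA/PBS. Adherent cells read by hexosaminidase substrate, absorbance 405 nm.” for “BSA/PBS.”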

[16] = target: T1, Integrin alpha-V/beta-5; test: Agonist activity at alphaVbeta5 in human MCF7 cells assessed as increase in cell adhesion to fibrinogen pre-incubated for 30 mins before fibrinogen and further incubated for 1 hr by nitrophenyl-N-acetyl-beta-D-glucosaminide substrate based chromogenic assay
In short: as §1, with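 “BSA/PBS. Adherent cells read by hexosaminidase substrate, absorbance 405 nm.” for “BSA/PBS.”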

[17] = target: T2, Integrin alpha-4/beta-1; test: Agonist activity at alpha4beta1 in human Jurkat E6.1 cells assessed as increase in ERK1/2 phosphorylation at 1 to 100 nM by Western blot analysis; format: cell-based; settings: filed as agonist, dose 1-100 nM
[18] = target: T2, Integrin alpha-4/beta-1; test: Agonist activity at alpha4beta1 in human Jurkat E6.1 cells assessed as increase in HUTS-21 antibody binding by flow cytometry analysis; format: cell-based; settings: filed as agonist
In short: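 Jurkat E6.1 cells at 10⁶/mL in 1% BSA/HBSS incubated 30 min at 37 °C with compound. PE-labelled HUTS-21 mAb then added for 45 min at room temperature. Cells washed, 10,000 analysed by flow cytometry. MFI corrected to isotype control set to 0. Four independent experiments in duplicate.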

[19] = test system: SK-MEL-24; test: Toxicity in human SK-MEL-24 cells assessed as induction of cell necrosis and/or apoptosis incubated for 3 hrs by annexin V-PE and 7-AAD staining based by flow cytometry; settings: sk-mel-24, 3 h; in short: as §2
[20] = target: T1, Integrin alpha-V/beta-5; test: Inhibition of fibrinogen binding to alphaVbeta5 isolated form human mCf7 cells incubated for 1 hr by […] competitive solid-phase binding assay
[21] = target: T4, Integrin alpha-V/beta-6; test: Agonist activity at alphaVbeta6 in human HT-29 cells assessed as increase in cell adhesion to fibronectin pre-incubated for 30 mins before fibronectin and further incubated for 1 hr by nitrophenyl-N-acetyl-beta-D-glucosaminide substrate based chromogenic assay
In short: as §1, with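 “BSA/PBS. Adherent cells read by hexosaminidase substrate, absorbance 405 nm.” for “BSA/PBS.”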

[22] = target: T3, Integrin alpha-IIb/beta-3; test: Antagonist activity at alpha2bbeta3 in human HEL cells assessed as reduction in cell adhesion to fibrinogen pre-incubated for 30 mins before fibrinogen and further incubated for 1 hr by nitrophenyl-N-acetyl-beta-D-glucosaminide substrate based chromogenic assay; in short: as §1
[23] = target: T2, Integrin alpha-4/beta-1; test: Agonist activity at alpha4beta1 in human Jurkat E6.1 cells assessed as increase in cell adhesion to VCAM1 at 2 to 10 ug/ml pre-incubated for 30 mins and further incubated for 30 mins by nitrophenyl-N-acetyl-beta-D-glucosaminide substrate based chromogenic assay; settings: filed as agonist, dose 2-10 µg/ml, time 60.0 min
[24] = target: T7, Integrin alpha-5/beta-1; test: Inhibition of fibronectin binding to alpha5beta1 isolated from human K562 cells incubated for 1 hr by […] competitive solid-phase binding assay; format: tissue-based
In short: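 Plates coated overnight at 4 °C in carbonate buffer pH 9.6 with fibronectin 0.5 µg/mL (αvβ3, αvβ6, α5β1), fibrinogen 10 µg/mL (αIIbβ3, αvβ5) or ICAM-1 (αLβ2). Blocked 1 h in buffer containing Ca/Mg/Mn 1 mM each and 1% BSA. Purified integrin (3–10 µg/mL) incubated with compound (10⁻⁴–10⁻¹⁰ M) 1 h at room temperature. Bound integrin detected with primary antibody then AlexaFluor488 secondary, Ex485/Em535. Duplicate, at least three repeats.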

[25] = test system: MCF7; test: Toxicity in human MCF7 cells assessed as induction of cell necrosis and/or apoptosis incubated for 3 hrs by annexin V-PE and 7-AAD staining based by flow cytometry; settings: mcf7, 3 h; in short: as §2
[26] = target: T5, Integrin alpha-V/beta-3; test: (§4) Agonist activity at alphaVbeta3 in human SK-MEL-24 cells assessed as increase in cell adhesion to fibronectin at 10 ug/ml pre-incubated for 30 mins and further incubated for 1 hr in presence of in presence of integrin antagonist c(-RGDfV) by nitrophenyl-N-acetyl-beta-D-glucosaminide substrate based chromogenic assay; settings: dose 10.0 µg/ml, time 90.0 min
[27] = target: T5, Integrin alpha-V/beta-3; test: Agonist activity at alphaVbeta3 in human SK-MEL-24 cells assessed as increase in cell adhesion to fibronectin at 2 to 10 ug/ml pre-incubated for 30 mins and further incubated for 1 hr by nitrophenyl-N-acetyl-beta-D-glucosaminide substrate based chromogenic assay; settings: filed as agonist, dose 2-10 µg/ml, time 90.0 min
[28] = target: T5, Integrin alpha-V/beta-3; test: Agonist activity at human alphaVbeta3 expressed in HEK293 cells assessed as increase in ERK1/2 phosphorylation by Western blot analysis; format: cell-based; settings: filed as agonist
[29] = target: T2, Integrin alpha-4/beta-1; test: Agonist activity at alpha4beta1 in human Jurkat E6.1 cells assessed as increase in cell adhesion to VCAM1 pre-incubated for 30 mins before VCAM1 and further incubated for 30 mins by […]; format: cell-based; in short: as §3
[30] = target: T3, Integrin alpha-IIb/beta-3; test: Inhibition of fibrinogen binding to alpha2bbeta3 isolated from human HEL cells incubated for 1 hr by […] competitive solid-phase binding assay
[31] = target: T2, Integrin alpha-4/beta-1; test: Antagonist activity at alpha4beta1 in human Jurkat E6.1 cells assessed as reduction in cell adhesion to VCAM1 pre-incubated for 30 mins before VCAM1 and further incubated for 30 mins by […]; format: cell-based
[32] = target: T5, Integrin alpha-V/beta-3; test: as §4, with “of neutralizing antibody against the alphaV” for “of in presence of”, “integrin subunit” for “integrin antagonist c(-RGDfV)”; settings: dose 10.0 µg/ml, time 90.0 min

Structure (SMILES) | IC50 [2] | EC50 [3] | IC50 [4] | Activity [5] | IC50 [6] | IC50 [8] | Activity [10] | EC50 [11] | IC50 [12] | Activity [14] | EC50 [16] | Activity [19] | IC50 [20] | EC50 [21] | IC50 [22] | IC50 [24] | Activity [25] | also measured
Cc1ccccc1NC(=O)N1C(=O)CC1CC(=O)O (centres undefined) | 9.8 nM | > 5 µM | > 5 µM | Non-Toxic | > 1000 nM | > 5 µM | Non-Toxic | > 5 µM | > 1000 nM | Non-Toxic | > 5000 nM | Non-Toxic | > 1000 nM | > 5 µM | > 5 µM | > 1000 nM | Non-Toxic | IC50 [1]: > 5 µM; IC50 [7]: > 5 µM; EC50 [9]: > 5 µM; IC50 [13]: > 5 µM; EC50 [15]: > 5 µM; Activity [17]: Active; Activity [18]: Dose-dependent effect; Activity [23]: Active
NCc1ccc(NC(=O)N2C(=O)CC2CC(=O)NCC(=O)O)cc1.O=C(O)C(F)(F)F (centres undefined) | > 1000 nM | > 5 µM | > 5 µM | Non-Toxic | 1.2 nM | > 5 µM | Non-Toxic | > 5 µM | > 1000 nM | Non-Toxic | 505 nM | Non-Toxic | 104 nM | > 5 µM | > 5 µM | > 1000 nM | Non-Toxic | Activity [26]: inactive; Activity [27]: Dose-dependent effect; Activity [28]: Dose-dependent effect; EC50 [29]: > 5 µM; IC50 [30]: > 1000 nM; IC50 [31]: > 5 µM; Activity [32]: inactive
